For assay [1], the system named is A549. The experiment in a line: Anticancer activity against human A549 cells after 48 hrs by MTT assay. It counts as functional, cell-based. The note with it: A549, 48 h. The method in brief:
(§1)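 MTT assay. Cells seeded at 1 × 10⁴/well in DMEM with 10% FBS and held 24 h at 37 °C in CO₂. Compounds were diluted in culture medium and added alongside vehicle controls, then incubated 48 h. MTT (5 mg/ml stock) was added for 4 h. Supernatant was removed, formazan dissolved in DMSO, and absorbance read at 540 nm.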
(In general: Tetrazolium dyes change colour on reduction, which living cells bring about.)

The next assay deals with A-375. Nature of the assay: Anticancer activity against human A375 cells after 48 hrs by MTT assay. It counts as functional, cell-based. To be noted: A-375, 48 h. The method in brief: as §1
The next assay deals with MCF7. The experiment in a line: Anticancer activity against human MCF7 cells after 48 hrs by MTT assay. The format is functional, cell-based. The note with it: MCF7, 48 h. The method in brief: as §1
The next assay has as its system HT-29. Nature of the assay: Anticancer activity against human HT-29 cells after 48 hrs by MTT assay. The note with it: HT-29, 48 h. The format is functional, cell-based. The method in brief:
as §1

The test system of the next assay is ACHN. Nature of the assay: Anticancer activity against human ACHN cells after 48 hrs by MTT assay. The format is functional, cell-based. The method in brief: as §1
The subject of assay [2] is A549. Nature of the assay: Induction of apoptosis in human A549 cells assessed as cytoplasmic condensation at 2 uM after 24 hrs by Hoechst staining-based fluorescent microscopic analysis. The format is functional, cell-based. The method in brief: (§2)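 A-549 cells (10,000) were grown on 18-mm coverslips for 24 h, given fresh medium, then treated 24 h. Vehicle control was 0.001% DMSO. Hoechst 33258 was added to medium at […]. Apoptotic cells were quantified manually by field counts scoring cytoplasmic condensation, apoptotic bodies, nuclear fragmentation and relative fluorescence.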

Assay [3] relates to A549. Nature of the assay: Induction of apoptosis in human A549 cells assessed as cytoplasmic condensation at 5 uM after 24 hrs by Hoechst staining-based fluorescent microscopic analysis. The format is functional, cell-based. The method in brief: as §2
For assay [4], the system named is A549. Nature of the assay: Induction of apoptosis in human A549 cells assessed as presence of apoptotic bodies at 2 uM after 24 hrs by Hoechst staining-based fluorescent microscopic analysis. The format is functional, cell-based. The method in brief: as §2
Assay [5] deals with A549. The experiment in a line: Induction of apoptosis in human A549 cells assessed as presence of apoptotic bodies at 5 uM after 24 hrs by Hoechst staining-based fluorescent microscopic analysis. The format is functional, cell-based. The method in brief: as §2
Assay [6] concerns A549. Nature of the assay: Induction of apoptosis in human A549 cells assessed as nuclear fragmentation at 2 uM after 24 hrs by Hoechst staining-based fluorescent microscopic analysis. The format is functional, cell-based. The method in brief: as §2
Assay [7] concerns A549. The experiment in a line: Induction of apoptosis in human A549 cells assessed as nuclear fragmentation at 5 uM after 24 hrs by Hoechst staining-based fluorescent microscopic analysis. The format is functional, cell-based. The method in brief:
as §2

In assay [8] the test system is A549. Nature of the assay: Induction of apoptosis in human A549 cells assessed as induction of DNA fragmentation at 5 uM after 48 hrs by agarose gel electrophoresis. It counts as functional, cell-based. The method in brief: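 A-549 cells (1 × 10⁶, six-well plates) were treated 48 h after 24 h attachment. Cells were pelleted, PBS-washed and lysed. Supernatant was treated with 10% SDS and RNase-A for 2 h at 56 °C, then proteinase K for 2 h at 37 °C. DNA was precipitated with ammonium acetate and ice-cold ethanol at −80 °C, pelleted, washed with 80% ethanol, and run for ladder pattern against a 50 bp marker.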

Assay [9] deals with A549. The experiment in a line: Cell cycle arrest in human A549 cells assessed as accumulation at subG1 phase at 1 uM after by propidium iodide staining-based fluorescence analysis (reference value: 2.74%). It counts as functional.
Assay [10] has as its system A549. The experiment in a line: Cell cycle arrest in human A549 cells assessed as accumulation at subG1 phase at 5 uM after by propidium iodide staining-based fluorescence analysis (reference value: 2.74%). It counts as functional.
Assay [11] relates to A549. The experiment in a line: Cell cycle arrest in human A549 cells assessed as accumulation at G0/G1 phase at 1 uM after by propidium iodide staining-based fluorescence analysis (reference value: 83.43%). It counts as functional.
For assay [12], the system named is A549. Nature of the assay: Cell cycle arrest in human A549 cells assessed as accumulation at G0/G1 phase at 5 uM after by propidium iodide staining-based fluorescence analysis (reference value: 83.43%). The format is functional.
Assay [13] deals with A549. The experiment in a line: Cell cycle arrest in human A549 cells assessed as accumulation at S phase at 1 uM after by propidium iodide staining-based fluorescence analysis (reference value: 2.74%). It counts as functional.
Assay [14] deals with A549. Nature of the assay: Cell cycle arrest in human A549 cells assessed as accumulation at S phase at 5 uM after by propidium iodide staining-based fluorescence analysis (reference value: 2.74%). The format is functional.
Assay [15] concerns A549. The experiment in a line: Cell cycle arrest in human A549 cells assessed as accumulation at G2/M phase at 1 uM after by propidium iodide staining-based fluorescence analysis (reference value: 9.27%). It counts as functional.
Assay [16] deals with A549. The experiment in a line: Cell cycle arrest in human A549 cells assessed as accumulation at G2/M phase at 5 uM after by propidium iodide staining-based fluorescence analysis (reference value: 9.27%). The format is functional.
Assay [17] relates to A549. The experiment in a line: Induction of apoptosis in human A549 cells assessed as caspase 3 activation using Ac-DEVD as substrate at 2 uM after 48 hrs by fluorometric analysis relative to control. It counts as functional. The method in brief: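 A-549 cells were seeded at 2.5 × 10⁵/well and treated. Cells were scraped into PBS, pelleted, lysed on ice 20–30 min, and cleared at 13,200 rpm. Lysate was mixed with 2X assay buffer and Ac-DEVD-AFC substrate and reacted 1 h. AFC fluorescence (ex 400, em 505 nm) was read every 5 min, expressed as fold over control. Mean of two experiments in triplicate.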

Activity calls are given as the source filed them. No cut-off for these calls is given here.

The IC50 is the concentration needed to halve the response being measured.

Turning to `COc1cc([C@@H]2c3cc4c(cc3[C@@H](NC(=O)/C=C/c3ccc(C(F)(F)F)cc3)[C@H]3COC(=O)[C@H]23)OCO4)cc(OC)c1OC`, the 50% inhibitory concentration (IC50) with A549 [1] turned out to be 2.1 µM; with A-375, 18 µM; in the assay with MCF7, 19.2 µM; in the assay with HT-29, 0.37 µM; in the assay on ACHN, 2.18 µM. Besides, the outcome with A549 [2], with A549 [3], in the assay on A549 [4], in the assay on A549 [5], with A549 [6] and in the assay on A549 [7] was Active. Also, in the assay with A549 [8], the result was Active. Besides, the Activity in the assay on A549 [9] is given as 4.51%; in the assay with A549 [10], 4.43%; with A549 [11] it was 45.23%; with A549 [12], 39.84%; in the assay on A549 [13], 9.54%; in the assay with A549 [14], 10.16%. The Activity is 38.11% in the assay on A549 [15] and 43.39% with A549 [16]. The “fold change (FC)” value with A549 [17] was 4.

As for `COc1cc([C@@H]2c3cc4c(cc3[C@@H](O[C@@H]3O[C@@H]5CO[C@@H](C)O[C@H]5[C@H](O)[C@H]3O)[C@H]3COC(=O)[C@H]23)OCO4)cc(OC)c1O` [ETOPOSIDE], the half-inhibitory concentration (IC50) in the assay on A549 [1] was 2.34 µM; with A-375, 1.39 µM; in the assay with MCF7, 0.68 µM; with HT-29 it was 1.81 µM; with ACHN, 7.61 µM. Moreover, the outcome in the assay with A549 [2], in the assay on A549 [3], in the assay on A549 [4], with A549 [5], in the assay with A549 [6] and with A549 [7] was Active. Also, in the assay on A549 [8], the result was Active. Further, the Activity in the assay on A549 [9] is reported as 2.89%; in the assay on A549 [11] it was 69.82%; with A549 [13], 7.23%; with A549 [15], 19.21%. Besides, the “fold change (FC)” value in the assay with A549 [17] is listed as 6.

As for `COc1cc([C@@H]2c3cc4c(cc3[C@@H](NC(=O)/C=C/c3ccccc3)[C@H]3COC(=O)[C@H]23)OCO4)cc(OC)c1OC`, the IC50 in the assay with A549 [1] worked out at 2.7 µM; in the assay on A-375, 13.4 µM; with MCF7 it was 19.7 µM; in the assay on HT-29 it was 2.36 µM; in the assay with ACHN, 3.91 µM. Further, the result in the assay with A549 [2], with A549 [3], with A549 [4], in the assay on A549 [5], in the assay with A549 [6] and in the assay on A549 [7] was Active. The outcome in the assay with A549 [8] was Active. The Activity turned out to be 3.29% with A549 [9]; 2.62% in the assay on A549 [10]; 23.39% in the assay on A549 [11]; 18.65% in the assay on A549 [12]; 9.5% in the assay with A549 [13]; 8.64% with A549 [14]. For the same compound, the Activity is reported as 61.89% in the assay with A549 [15] and 67.78% with A549 [16]. The “fold change (FC)” value in the assay on A549 [17] stood at 4.

Turning to `COc1cc(C(=O)/C=C/c2ccc(OCC(=O)N[C@@H]3c4cc5c(cc4[C@@H](c4cc(OC)c(OC)c(OC)c4)[C@H]4C(=O)OC[C@@H]43)OCO5)cc2)cc(OC)c1OC`, the IC50 in the assay with A549 [1] is 19.1 µM; in the assay with A-375, 25.8 µM; in the assay with MCF7, 24.2 µM; in the assay on HT-29 it was 12.4 µM; in the assay on ACHN, 10.2 µM.

For the compound `COc1cc([C@@H]2c3cc4c(cc3[C@@H](NC(=O)/C=C/c3ccc(Cl)c(Cl)c3)[C@H]3COC(=O)[C@H]23)OCO4)cc(OC)c1OC`, the IC50 in the assay with A549 [1] was 8.4 µM; with A-375 it was 13.2 µM; in the assay with MCF7, 20.1 µM; in the assay on HT-29 it was 21 µM; in the assay on ACHN, 17.7 µM.

Turning to `COc1cc(/C=C/C(=O)c2ccc(F)cc2)ccc1OCC(=O)N[C@@H]1c2cc3c(cc2[C@@H](c2cc(OC)c(OC)c(OC)c2)[C@H]2C(=O)OC[C@@H]21)OCO3`, the IC50 in the assay on A549 [1] worked out at 26.4 µM; in the assay with A-375 it was 12.2 µM; in the assay on MCF7, 19.1 µM; in the assay with HT-29, 21.6 µM; in the assay on ACHN, 26.7 µM.

Regarding `COc1cc(/C=C/C(=O)c2cc(OC)c(OC)c(OC)c2)ccc1OCCCCCC(=O)N[C@@H]1c2cc3c(cc2[C@@H](c2cc(OC)c(OC)c(OC)c2)[C@H]2C(=O)OC[C@@H]21)OCO3`, the IC50 with A549 [1] is 13.6 µM; in the assay with A-375 it was 9.8 µM; in the assay on MCF7 it was 10.2 µM; with HT-29, 12.1 µM; with ACHN it was 19.5 µM.

(Values after ChEMBL document CHEMBL1926683, “Synthesis and anticancer activity of 4β-alkylamidochalcone and 4β-cinnamido linked podophyllotoxins as apoptotic inducing agents” (Eur J Med Chem, 2012).)
